Assay [1] relates to MCF7. Put plainly: Antitumor activity against human MCF7 cells after 6 days by SRB assay. The assay is classed as functional. The arrangement: concentration or dose not given beside the values. In short, it runs like this:
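MCF7 breast cancer cells were grown in RPMI 1640 with 10% FBS and antibiotic-antimycotic at 37 °C under 5% CO2. They were seeded at 50,000 cells/mL and exposed to inhibitor for six days. Cells were fixed with ice-cold TCA for 1 h, stained with SRB for 30 min at RT, washed with 1% acetic acid and solubilized in 10 mM Tris. A515 was read. […].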
On the technique in general: In SRB staining, fixed cells bind dye roughly in proportion to their protein.

A further assay has as its system HT-1080. Description: Cytotoxicity against human HT1080 cells after 6 days by SRB assay. The assay is classed as functional, cell-based. As to conditions: HT-1080, 144 h. The essentials: (§1)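 Cells were plated at 50,000 cells/mL in a humidified 5% CO2 atmosphere at 37 °C and incubated with inhibitors for six days. They were then fixed 1 h in cold TCA, stained 30 min at RT with SRB, washed with 1% acetic acid and solubilized in 10 mM Tris before reading at 515 nm. Means of four duplicate samples were expressed relative to solvent control, with IC50 from nonlinear regression.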

In another assay the test system is SNU-638. Put plainly: Cytotoxicity against human SNU638 cells after 6 days by SRB assay. To be noted: SNU-638, 144 h. Format: functional, cell-based. The essentials: as §1
A further assay deals with A549. Put plainly: Cytotoxicity against human A549 cells after 6 days by SRB assay. The assay is classed as functional, cell-based. As to conditions: A549, 144 h. In short, it runs like this:
as §1

Another assay relates to K562. Put plainly: Cytotoxicity against human K562 cells after 6 days by SRB assay. Format: functional, cell-based. To be noted: K562, 144 h. In short, it runs like this:
as §1

Another assay concerns HCT-116. Description: Cytotoxicity against human HCT116 cells after 6 days by SRB assay. To be noted: HCT-116, 144 h. Format: functional, cell-based. In short, it runs like this:
as §1

The test system of assay [2] is MCF7. Description: Antitumor activity against human MCF7 cells at 10 uM after 6 days by SRB assay. Format: functional, cell-based. As to conditions: MCF7, 144 h. The essentials: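 MCF7 cells were cultured in RPMI 1640 with 10% FBS at 37 °C and 5% CO2, plated at 50,000 cells/mL, and given a fixed 10 µM compound for six days. Viability was read by SRB staining after TCA fixation, Tris solubilization and absorbance at 515 nm. […], as means of three experiments with standard deviations.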

Assay [3] addresses Nicotinamide phosphoribosyltransferase (Homo sapiens, UniProt P43490). Description: Inhibition of human NAmPRTase by HPLC analysis.

17 compounds from ChEMBL document CHEMBL1759927, “Design, synthesis and X-ray crystallographic study of NAmPRTase inhibitors as anti-cancer agents” (Eur J Med Chem, 2011) can be followed below.

SMILES strings stand for the structures.

Nicotinamide phosphoribosyltransferase, sequence (P43490 whole entry): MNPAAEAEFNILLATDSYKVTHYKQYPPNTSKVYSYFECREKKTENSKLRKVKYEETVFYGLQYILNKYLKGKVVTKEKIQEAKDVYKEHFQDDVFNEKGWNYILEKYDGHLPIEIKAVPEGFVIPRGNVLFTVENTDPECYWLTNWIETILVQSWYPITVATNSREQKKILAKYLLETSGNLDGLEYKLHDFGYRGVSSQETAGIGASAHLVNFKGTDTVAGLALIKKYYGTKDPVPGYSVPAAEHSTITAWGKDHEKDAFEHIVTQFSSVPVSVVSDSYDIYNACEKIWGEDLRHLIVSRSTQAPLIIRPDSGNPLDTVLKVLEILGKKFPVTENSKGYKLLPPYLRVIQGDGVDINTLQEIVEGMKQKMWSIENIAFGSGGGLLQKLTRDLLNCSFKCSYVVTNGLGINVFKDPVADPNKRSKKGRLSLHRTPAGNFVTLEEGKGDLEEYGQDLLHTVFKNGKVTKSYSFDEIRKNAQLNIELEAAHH

With `O=C(/C=C/c1cn(CCC(CO)CO)cn1)NCCCCC1CCN(C(=O)c2ccccc2)CC1`, the “Cell survival (% of control)” value with MCF7 [1] was 104.3%.

With `O=C(/C=C/c1cccc([N+](=O)[O-])c1)NCCCCC1CCN(C(=O)c2ccccc2)CC1`, the “Cell survival (% of control)” value with MCF7 [1] was determined as 103.1%.

With `Cn1cccc1/C=C/C(=O)NCCCCC1CCN(C(=O)c2ccccc2)CC1`, the “Cell survival (% of control)” value with MCF7 [1] stood at 103.6%.

In the case of `Nc1cccc(/C=C/C(=O)NCCCCC2CCN(C(=O)c3ccccc3)CC2)c1`, the “Cell survival (% of control)” value in the assay on MCF7 [1] came out at 103.9%.

On to `O=C(/C=C/c1cn[nH]c1)NCCCCC1CCN(C(=O)c2ccccc2)CC1`, for which the “Cell survival (% of control)” value in the assay on MCF7 [1] came out at 101.7%.

For `O=C(/C=C/c1c[nH]cn1)NCCCCC1CCN(C(=O)c2ccccc2)CC1`, the “Cell survival (% of control)” value in the assay with MCF7 [1] stood at 102.9%.

On to `O=C(/C=C/c1cncnc1)NCCCCC1CCN(C(=O)c2ccccc2)CC1`, for which the “Cell survival (% of control)” value with MCF7 [1] is on record as 86.8%.

For `O=C(/C=C/c1cnn(CCC(CO)CO)c1)NCCCCC1CCN(C(=O)c2ccccc2)CC1`, in the assay with MCF7 [1], the “Cell survival (% of control)” value is 106.6%.

Consider `O=C(/C=C/c1cn(CCC(CO)CO)c2ccccc12)NCCCCC1CCN(C(=O)c2ccccc2)CC1`, for which the “Cell survival (% of control)” value with MCF7 [1] amounted to 104.9%.

A word on the IC50: it is the concentration that inhibits the measured activity by half. Take `Cc1c2ccncc2c(C)c2c1[nH]c1ccccc12` [ELLIPTECINE]: the IC50 in the assay on HT-1080 stood at 210 nM; in the assay with SNU-638, 1640 nM; in the assay on A549, 470 nM; with K562, 380 nM; in the assay with HCT-116 it was 410 nM.

In the case of `Nc1ncc(/C=C/C(=O)NCCCCC2CCN(C(=O)c3ccccc3)CC2)cn1`, the “Cell survival (% of control)” value in the assay on MCF7 [1] amounted to 103.4%.

On to `Nc1ccccc1/C=C/C(=O)NCCCCC1CCN(C(=O)c2ccccc2)CC1`, for which, in the assay with MCF7 [1], the “Cell survival (% of control)” value was 106.3%.

As to `O=C(/C=C/c1ccc[nH]1)NCCCCC1CCN(C(=O)c2ccccc2)CC1`, the IC50 in the assay on HT-1080 came to 3200 nM; in the assay on SNU-638 it was 1700 nM; with MCF7 [2], 1290 nM; in assay [3] it was 20300 nM; in the assay on A549 it was 4860 nM; in the assay on K562 it was 1400 nM. In the assay on HCT-116, this compound displayed a concentration for half-maximal inhibition (IC50) of 300 nM. For the same compound, the “Cell survival (% of control)” value with MCF7 [1] was 4.5%.

As to `O=C(/C=C/c1cccnc1)NCCCCC1CCN(C(=O)c2ccccc2)CC1` [DAPORINAD], the IC50 in the assay on HT-1080 was less than 160 nM; with SNU-638 it was less than 160 nM; with MCF7 [2], 680 nM; in the assay with A549 it was less than 160 nM; in the assay with K562, greater than 20000 nM; in the assay on HCT-116, less than 160 nM. The “Cell survival (% of control)” value with MCF7 [1] is on record as 5.6%.

As for `O=C(/C=C/c1cccn1CCC(CO)CO)NCCCCC1CCN(C(=O)c2ccccc2)CC1`, in the assay on MCF7 [1], the “Cell survival (% of control)” value is on record as 105%.

For the compound `O=C(/C=C/c1ccccc1[N+](=O)[O-])NCCCCC1CCN(C(=O)c2ccccc2)CC1`, the “Cell survival (% of control)” value in the assay with MCF7 [1] turned out to be 102.7%.

For `O=C(/C=C/c1c[nH]c2ccccc12)NCCCCC1CCN(C(=O)c2ccccc2)CC1`, the “Cell survival (% of control)” value in the assay with MCF7 [1] is recorded as 103.3%.
